Compound activity: PubChem, several laboratories
An excerpt weighted towards active compounds, which were near 4.1% of everything screened.
Dynein transport: inhibitors of GR-EGFP nuclear translocation, primary screen, dynein cargo transport inhibitor project, imaging, high-content, 3617.4 mouse cells. z-score, hits read low. test concentration mostly 20 µM; stimulated with dexamethasone, 1 µM; hits give low values. 0.47% of 220,000 active;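 active means plate z-score of nuclear minus cytoplasmic receptor signal below a set negative limit, without overly bright fluorescence or cell loss, cut at about -3.5 in these data, passing the limit was not always enough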;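 further: z-score of nuclear minus cytoplasmic ring GR-EGFP intensity difference per well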
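Medium: Induction medium lacking tetracycline, stripped serum | Probe or stimulus: 1.0 µM final dexamethasone stimulus | Schedule: 48 h induction, then 1 h compound, then 30 min agonist, 37 °C | Signal: Automated 10x imaging of fixed Hoechst-stained cells | Evaluation: Per-cell GR-EGFP intensity, nucleus versus surrounding cytoplasmic ring, well-averaged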
ROMK primary: ROMK potassium channel modulators, primary screen, cell-based, thallium flux, MLSMR library; ATP-sensitive inward rectifier potassium channel 1 (Homo sapiens), P48048; Tet-inducible ROMK, thallium flux fluorescence; actives lie on both sides; B-score at 10 µM; 2% of 130,000 active; AID 1918, 2009;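 active means signal ratio slope over the read window, or its plate-corrected B-score, at least 3 SD from the plate mean, either direction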;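 further: B-score of the F/F0 ratio slope over 7 to 12 s after thallium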
DTT redox prof: compounds producing H2O2 with reducing agent – biochemical, NIH compound library profiling, artefact control for MLSCN library redox annotation, primary screen | DTT-dependent redox cycling H2O2, phenol red/HRP absorbance; 100% = 100 µM peroxide control, 0% = buffer | activation, % at 10 µM | 0.03% of 200,000 active | AID 878, 2007;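 active means activation of at least 50% relative to the plate's high and low controls in the primary single-dose screen; inactive means activation below 50%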;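 further: compound incubated with DTT at 0.8 mM final as the reducing agent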
Autophagy mod: autophagy modulators in MEF cells, primary screen, imaging, high-content, MEF GFP-LC3 | MEF GFP-LC3 puncta imaging; test concentration mostly 10 µM | calls only at 10 µM (by protocol) | 0.98% of 190,000 active | AID 463193, 2010;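 active means percentage of spot-positive cells more than 3 SD above its plate mean, without a fluorescence outlier flag or 80% toxicity; inconclusive means no clear call, values can overlap the other calls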;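 further: spot-positive cell cutoff set from DMSO-treated cells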
Cl transport mod: KCC2 cotransporter modulators, thallium flux, primary screen, cell-based, HEK293 KCC2, FluoZin-2 fluorescence, MLSMR; Solute carrier family 12 member 5 (Homo sapiens), Q9H2X9; KCC2 cells, thallium flux FluoZin-2 fluorescence; B-score of Tl+ flux slope (higher = more flux/activation; lower = inhibition) at 10 µM; 2.2% of 190,000 active; AID 1456, 2008;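 active means thallium flux slope and its plate-corrected score both differing from the plate sample mean at a set confidence after two filtering rounds, in either direction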;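 further: slope of fluorescence scaled to starting intensity during 10 to 20 s after thallium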
Target sequence (Q9H2X9 whole entry, looked up): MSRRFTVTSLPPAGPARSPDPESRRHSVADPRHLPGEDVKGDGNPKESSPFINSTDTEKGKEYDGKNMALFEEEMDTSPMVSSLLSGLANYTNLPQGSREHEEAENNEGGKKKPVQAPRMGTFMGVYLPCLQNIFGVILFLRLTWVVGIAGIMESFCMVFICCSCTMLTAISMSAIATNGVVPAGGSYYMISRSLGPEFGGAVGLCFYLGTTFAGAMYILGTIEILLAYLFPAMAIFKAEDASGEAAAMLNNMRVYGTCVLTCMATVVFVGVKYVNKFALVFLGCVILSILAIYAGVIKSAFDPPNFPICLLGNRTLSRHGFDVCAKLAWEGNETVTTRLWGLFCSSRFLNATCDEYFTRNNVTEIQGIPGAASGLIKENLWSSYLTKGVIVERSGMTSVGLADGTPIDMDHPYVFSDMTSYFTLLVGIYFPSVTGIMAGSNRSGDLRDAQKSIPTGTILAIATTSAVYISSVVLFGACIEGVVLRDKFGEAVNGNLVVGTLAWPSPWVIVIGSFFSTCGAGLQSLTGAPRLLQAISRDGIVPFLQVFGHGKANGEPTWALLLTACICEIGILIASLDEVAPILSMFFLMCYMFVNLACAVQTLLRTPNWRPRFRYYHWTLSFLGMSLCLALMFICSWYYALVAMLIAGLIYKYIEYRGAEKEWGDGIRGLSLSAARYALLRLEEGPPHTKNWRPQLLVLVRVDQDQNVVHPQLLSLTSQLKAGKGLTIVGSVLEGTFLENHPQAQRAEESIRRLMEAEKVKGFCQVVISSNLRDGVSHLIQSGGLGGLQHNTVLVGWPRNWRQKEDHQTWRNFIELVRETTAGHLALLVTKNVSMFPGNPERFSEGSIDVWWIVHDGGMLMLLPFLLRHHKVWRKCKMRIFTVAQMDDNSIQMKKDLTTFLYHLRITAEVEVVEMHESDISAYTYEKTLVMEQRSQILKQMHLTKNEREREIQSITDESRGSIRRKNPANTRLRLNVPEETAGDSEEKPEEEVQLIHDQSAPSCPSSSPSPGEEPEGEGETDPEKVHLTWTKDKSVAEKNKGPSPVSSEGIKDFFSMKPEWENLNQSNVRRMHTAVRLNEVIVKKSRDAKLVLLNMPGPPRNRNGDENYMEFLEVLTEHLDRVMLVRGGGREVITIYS
KCC2 sec1: KCC2 modulators in sodium-free buffer, confirmation, cell-based, HEK293 KCC2, thallium flux, secondary assay. shares compounds with Cl transport mod. FluoZin2 fluorescence; hits give high values. normalised thallium flux (F/F0 slope) at 10 µM. 15% of 3,700 active. AID 1713, 2009;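 active means thallium flux slope above the same plate's solvent-only control mean plus 3 SD; inconclusive means the two replicate wells disagree; inactive means no significant difference from solvent-only control wells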
KCC2 bumet counter: thallium flux persisting under bumetanide in KCC2 cells, confirmation, counter-screen for KCC2 modulator project, cell-based, HEK293 KCC2, FluoZin2, secondary assay 3 | shares compounds with Cl transport mod | normalized thallium flux at 10 µM | AID 1714, 2009 | HEK293-KCC2 + bumetanide/ouabain; hits give high values | 49% of 3,700 active;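 active means thallium entry rate above the same plate's blocked-transporter control wells by more than 3 SD; inconclusive means the two repeat wells disagree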;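 further: raw slope of fluorescence over initial fluorescence between 10 and 20 s after thallium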
KCC2 sec2: KCC2 modulators without ouabain present, confirmation, cell-based, HEK293 KCC2, thallium flux, FluoZin2, secondary assay 2; 23% of 3,700 active; thallium flux FluoZin2 fluorescence; actives lie on both sides; F/F0 rise rate, 10–20 s post-thallium; normalized thallium flux at 10 µM; shares compounds with Cl transport mod; AID 1715, 2009;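 active means thallium flux slope more than 3 SD above or below the plate's solvent-only control mean, mostly below; inconclusive means the two repeat wells disagreed; inactive means no significant shift from solvent-only controls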;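 further: raw slope with 0.1% DMSO as baseline and bumetanide as block control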
HEK counter1: thallium flux modulation in parental HEK cells, confirmation, counter-screen for KCC2 modulator project, cell-based, counterscreen 1 | shares compounds with Cl transport mod | HEK293 parental cells, thallium flux FluoZin2, ouabain; baseline-ratio fluorescence slope, 10–20 s after thallium | thallium flux rate (normalised fluorescence) at 10 µM | 46% of 3,700 active | AID 1716, 2009;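 active means thallium flux rate significantly above the same plate's solvent-only control wells, beyond their mean plus 3 SD; inconclusive means the two replicate wells gave conflicting results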
KCC2 ouabain: KCC2 inhibitors and activators, ouabain retest, confirmation, HEK-KCC2 cells; raw Tl+ flux slope (below DMSO = inhibition, above = activation) at 10 µM; 48% of 3,700 active; AID 1717, 2009; HEK293-KCC2, thallium flux FluoZin2 fluorescence; bidirectional: low = inhibitor, high = activator; shares compounds with Cl transport mod;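 active means thallium flux slope beyond 3 SD from same-plate DMSO control mean in most replicates, usually higher, sometimes lower; inconclusive means repeat tests gave conflicting results; inactive means no significant difference from controls in most replicates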;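 further: slope of initial-normalized fluorescence between seconds 10 and 20 after thallium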
HEK counter2: native HEK Tl+ uptake effects, second counter-screen – HEK cells, counterscreen 2, counter-screen for KCC2 modulator project, confirmation. shares compounds with Cl transport mod. HEK293 parental, thallium flux FluoZin-2 fluorescence slope. thallium flux slope at 10 µM. 33% of 3,700 active. AID 1718, 2009;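 active means thallium flux slope above the same plate's solvent-control mean plus 3 SD in both duplicate wells; inconclusive means duplicate wells that disagreed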;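 further: run without ouabain in cells lacking the KCC2 cotransporter; slope of fluorescence scaled to its starting value between 10 and 20 s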
Starred values were filed as active, the others as inactive; i = inactive; ? = inconclusive; . = not tested or not shown.

SMILES	Dynein transport	ROMK primary	DTT redox prof	Autophagy mod	Cl transport mod	KCC2 sec1	KCC2 bumet counter	KCC2 sec2	HEK counter1	KCC2 ouabain	HEK counter2
COC(=O)C(NS(C)(=O)=O)(c1c(C)[nH]c2ccccc12)C(F)(F)F (stereo unspecified)	0.87	0.42	2	i	-4.4*	0.0069	?	0.027	0.0083	0.019	0.011
Cc1ccc(C(=O)N2CCC(Cc3ccccc3)CC2)cc1[N+](=O)[O-]	-0.61	0.036	-1	i	-5.7*	0.008	?	0.034	0.0034	0.014*	0.011
CC(C)(C)C(=O)NC(=S)Nc1ccc(C(F)(F)F)cc1	0.23	-0.26	.	.	1.7	.	.	.	.	.	.
Cc1cc(C)nc(N/N=C/C2=C(O)CC(c3ccc(F)cc3)CC2=O)n1 (stereo unspecified)	-0.75	-0.019	.	.	2.5	.	.	.	.	.	.
O=C(COC(=O)c1c[nH]c(=O)[nH]c1=O)Nc1ccccc1Br	-0.39	.	.	.	1.3	.	.	.	.	.	.
CCCCCCCn1c(NC(=O)CC)nc2ccccc21	-0.27	.	.	.	6.5*	?	0.027*	0.031	0.011*	0.025	0.011*
COc1ccc(Cc2nnc(N/N=C/c3ccc(O)cc3O)[nH]c2=O)cc1OC	-0.38	.	0	i	0.63	.	.	.	.	.	.
O=C(CSc1nc2ccc(N3CCOCC3)cc2c(=O)n1CCc1ccccc1)NCC1CCCO1 (stereo unspecified)	-0.054	-0.035	0	i	6.7*	0.016	0.016*	0.029	0.009*	0.017	0.013*
Cc1cccc(NC(=S)NNC(=O)c2csc(C)c2)c1	0.38	0.46	0	i	4.5*	?	0.019*	0.035	0.017*	?	0.019*
COC(=O)c1c(-c2ccc(C(C)(C)C)cc2)csc1NC(=O)C1C2CCC(O2)C1C(=O)O (stereo unspecified)	-0.41	0.63	0	i	-0.14	.	.	.	.	.	.
CC1(CCc2ccccc2)NC(=O)N(Cc2nnc(-c3ccccc3Br)o2)C1=O (stereo unspecified)	-1.2	-1.4	0	i	.	0.0071	0.0044	0.024*	0.0074	0.016*	0.01
CC(C)(C)c1ccc(-c2n[nH]c(=S)n2/N=C/c2ccncc2)cc1	0.37	0.0045	0	i	5.6*	0.011	0.018*	0.032	0.013*	?	0.011
N#CC1=C(N)Oc2cc(O)ccc2C1c1cccnc1 (stereo unspecified)	-0.012	-0.86	-1	i	-0.3	.	.	.	.	.	.
O=[N+]([O-])c1cc(Cl)c2cccnc2c1O	0.38	0.44	1	i	1	.	.	.	.	.	.
C=C(C)C(=O)Nc1cccnc1Oc1ccc(F)cc1F	-0.57	0.22	.	.	-0.024	.	.	.	.	.	.
COc1ccc(-c2nn(C)c(=O)c3ccccc23)cc1NS(C)(=O)=O	-0.61	0.78	0	i	.	0.0078	0.0057	0.03	0.0065	0.019	0.0093
Cc1ccc(N2C(=O)C3Sc4[nH]c(=O)sc4C(c4ccccc4)C3C2=O)cc1 (stereo unspecified)	-0.85	.	1	i	-10*	0.0074	0.011*	0.023*	0.01*	0.0098*	0.011
Cc1cc(=S)nc(-c2ccccn2)[nH]1	-0.34	1.5	.	.	81*	0.037*	0.048*	0.038	0.041*	0.043*	0.016*
NC(=S)NNC(=O)c1cccc(Cl)c1	0.74	-0.93	.	.	5.6*	?	?	0.032	0.01*	0.019	?
Cc1ccc(-n2nnnc2CSc2nnc(-c3ccc(O)cc3)o2)cc1	0.4	0.61	0	i	-0.67	.	.	.	.	.	.
Clc1ccc2nc(N3CCCCC3)[nH]c2c1	-0.19	0.012	1	i	-0.25	.	.	.	.	.	.
CCOC(=O)Cn1c(=O)oc2cc(S(=O)(=O)N3CCc4ccccc43)ccc21	-0.77	.	0	i	-3.3*	0.0092	0.006	0.031	0.0083	0.021	0.011
NC(=S)N=Nc1c(O)n(Cc2ccccc2)c2ccccc12	-0.036	.	1	i	8.8*	0.0074	0.0083*	0.034	0.011*	?	?
COc1cc(OC)c(C2=NOC(C(=O)N3CCN(C(=O)c4ccco4)CC3)C2)cc1Cl (stereo unspecified)	-0.56	0.003	0	i	-0.61	.	.	.	.	.	.
CCOC(=O)c1cc2c(ccn2-c2ccc(F)cc2)n1CC(=O)N(CC)CC	0.091	-0.91	0	i	-5.5*	0.015	0.0036	0.023*	?	0.012*	0.009
Cc1nn(Cc2ccc(Cl)cc2)c(C)c1NC(=O)C(c1ccccc1)c1ccccc1	0.87	.	0	i	-0.084	.	.	.	.	.	.
O=C(CSc1ccc(-c2ccc(F)cc2)nn1)N1CCCc2ccccc21	1.1	.	0	i	-3.7*	0.0059	0.0038	0.02*	?	0.013*	0.0092
CCOC(=O)c1c(C)[nH]c(C)c1C(=O)COC(=O)/C=C/c1ccc(Cl)cc1	-0.8	0.25	-1	i	-2.1	.	.	.	.	.	.
CCOc1cc(/C=N/N=C2/NC(=O)C(CC(=O)O)S2)ccc1OCc1ccccc1Cl (stereo unspecified)	-0.1	1.7	1	i	0.16	.	.	.	.	.	.
